Data on one compound can be found in ChEMBL document CHEMBL4831478, “Bispecific Estrogen Receptor α Degraders Incorporating Novel Binders Identified Using DNA-Encoded Chemical Library Screening” (J Med Chem, 2021).

Activity calls are given as the source filed them. The rule behind the calls is not given here.

The nature of data set [1]: Drug uptake in CD1 mouse tumor xenografted with human MCF7 cells 10 mg/kg, sc measured after 3 hrs post last dose. The following applies: in vivo.
Data set [2] deals with Mus musculus. In words: Induction of ERalpha degradation in CD1 mouse xenografted with human MCF7 cells assessed as reduction in ERalpha level at 10 mg/kg, sc measured after 3 days by Western blotting analysis. Type of data set: functional, organism-based. The following applies: time 3.0 day. For orientation: Xenograft models place foreign cells or tissue in a host animal.

The target in data set [3] is T1, Estrogen receptor (Homo sapiens) (UniProt P03372).
T1 sequence (whole entry): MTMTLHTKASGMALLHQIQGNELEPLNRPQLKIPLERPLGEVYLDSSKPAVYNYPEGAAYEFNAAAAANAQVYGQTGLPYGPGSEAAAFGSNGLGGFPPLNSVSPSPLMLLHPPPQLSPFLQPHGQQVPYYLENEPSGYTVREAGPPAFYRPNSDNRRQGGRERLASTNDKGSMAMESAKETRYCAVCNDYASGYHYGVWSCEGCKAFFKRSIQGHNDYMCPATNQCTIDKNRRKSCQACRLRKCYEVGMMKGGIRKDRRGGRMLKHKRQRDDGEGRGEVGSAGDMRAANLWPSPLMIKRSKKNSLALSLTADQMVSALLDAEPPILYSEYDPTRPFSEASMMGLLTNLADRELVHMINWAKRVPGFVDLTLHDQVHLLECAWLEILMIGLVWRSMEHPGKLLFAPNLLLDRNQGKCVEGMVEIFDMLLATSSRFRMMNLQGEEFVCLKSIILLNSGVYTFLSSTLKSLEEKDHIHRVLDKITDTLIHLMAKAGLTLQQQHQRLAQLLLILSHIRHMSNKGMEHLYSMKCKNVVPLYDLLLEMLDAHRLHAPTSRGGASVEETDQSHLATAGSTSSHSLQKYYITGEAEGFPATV
Put plainly: Induction of ERalpha degradation in human MCF7 cells assessed as reduction in ERalpha expression at 1 uM after 2 hrs by Western blotting analysis. It counts as cell-based. In outline:
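MCF7 cells in hormone-deprived media (agonist mode) or full-serum media (antagonist mode) were treated with 1 μM compound over a 48 h time course. Cells were lysed and ERα was detected by western blot, with tubulin as the normalizer.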
(In general: Immunoblotting shows a protein as a band on a membrane.)

The target in data set [4] is T2, Estrogen receptor (Homo sapiens, UniProt P03372).
T2 sequence (P03372 whole entry): T1 sequence (whole entry)
In words: Binding affinity to recombinant His-tagged ERalpha LBD (307 to 554 residue) (unknown origin) expressed in Escherichia coli preincubated for 15 mins followed by ligand addition and measured after 1 hr by fluorescent polarization assay. In outline: (§1)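 ERα LBD (aa 307–554), WT or D538G, S463P, Y537S, with N-terminal Avi-Tev-His tag, expressed in E. coli T7 Express (20 °C, 12 h, IPTG). Purified by Ni-NTA then size exclusion. Compound preincubated with protein 15 min, fluorescent ligand added, 1 h at room temperature. FP read ex 485/em 535 nm; duplicate runs averaged.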

For data set [5], the target named is Estrogen receptor (Homo sapiens, UniProt P03372, Y537S). In words: Binding affinity to ERalpha Y537S mutant (unknown origin) expressed in Escherichia coli preincubated for 15 mins followed by ligand addition and measured after 1 hr by fluorescent polarization assay. The gist of the method: as §1
Chain of Estrogen receptor (Homo sapiens, UniProt P03372, Y537S) (P03372 whole entry Y537S): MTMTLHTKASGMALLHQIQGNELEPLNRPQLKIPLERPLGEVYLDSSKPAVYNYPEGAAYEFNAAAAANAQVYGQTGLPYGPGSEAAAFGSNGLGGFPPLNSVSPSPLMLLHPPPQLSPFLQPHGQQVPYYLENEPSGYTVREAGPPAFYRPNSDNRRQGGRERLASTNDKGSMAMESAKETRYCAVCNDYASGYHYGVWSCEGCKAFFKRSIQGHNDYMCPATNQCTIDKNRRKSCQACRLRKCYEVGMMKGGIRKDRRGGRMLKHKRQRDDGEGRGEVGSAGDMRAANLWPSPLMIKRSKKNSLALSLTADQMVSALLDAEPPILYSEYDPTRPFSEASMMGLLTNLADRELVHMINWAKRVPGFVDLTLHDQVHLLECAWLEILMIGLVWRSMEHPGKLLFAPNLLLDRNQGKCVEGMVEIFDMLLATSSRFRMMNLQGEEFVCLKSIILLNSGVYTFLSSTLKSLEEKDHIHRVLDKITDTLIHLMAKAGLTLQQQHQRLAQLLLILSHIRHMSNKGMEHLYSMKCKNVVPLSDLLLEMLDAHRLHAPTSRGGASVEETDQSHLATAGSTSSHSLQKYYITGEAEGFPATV
For data set [6], the system named is ZR-75-1. In words: Antiproliferative activity against human ZR-75-1 cells assessed as growth inhibition incubated for 7 days by CellTiter-Glo assay. Type of data set: functional. The following applies: ZR-75-1, 168 h, time 7 day. The gist of the method:
(§2)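 Breast lines from ATCC, maintained in ATCC-specified media, treated with increasing compound doses in full-serum (complete) media for 7 days. Relative cell number measured by CellTiter-Glo ATP read-out.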
In general terms: ATP-based viability assays read luminescence as a measure of living cells.

The nature of data set [7]: Cytotoxicity against human MCF-10A cells assessed as growth inhibition incubated for 7 days by CellTiter-Glo assay. It counts as cell-based. The following applies: time 7 day. In outline: as §2
A short description of data set [8]: Microsomal stability in mouse liver microsomes assessed as intrinsic clearance measured upto 60 mins. The following applies: read-out: CLH. It counts as ADME, Microsome. In outline: (§3)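 Compounds at 2 μM final incubated with pooled human or male mouse liver microsomes. Percent remaining measured at 0, 15, 30, 45 and 60 min and used to calculate in vitro half-life.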

Data set [9] can be described thus: Half life in CD1 mouse at 0.3 mg/kg, iv administered as cassette dosing […]. It counts as ADME, organism-based. The following applies: in vivo.
For data set [10], the target named is T2, Estrogen receptor. In words: Induction of ERalpha degradation in human MCF7 cells assessed as decrease in ERalpha protein expression incubated for 24 hrs by Western blot analysis. It counts as cell-based.
A short description of data set [11]: Microsomal stability in human liver microsomes assessed as intrinsic clearance measured upto 60 mins. It counts as ADME, Microsome. The following applies: read-out: CLH. In outline:
as §3

Data set [12] is described as follows: Plasma protein binding in human. It counts as ADME, cell-free. The note with it: read-out: PPB.
For data set [13], the system named is MCF7. In words: Antiproliferative activity against human MCF7 cells assessed as growth inhibition incubated for 7 days by CellTiter-Glo assay. Type of data set: functional. The note with it: MCF7, 168 h, time 7 day. In outline:
as §2

Data set [14] deals with T1, Estrogen receptor (Homo sapiens). Put plainly: (§4) Antagonist activity at ERalpha in human MCF7 cells assessed as reduction in PGR gene expression incubated for 24 hrs by qPCR analysis. Type of data set: cell-based. The note with it: filed as antagonist. The gist of the method:
(§5)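 MCF7 cells in complete media, incubated 72 h, then dosed in a 6-point series (0.5% DMSO final) for 24 h at 37 °C. RNA extracted, cDNA made, TaqMan qPCR for progesterone receptor normalized to TBP. Comparative CT (ΔΔCT) used for dose-response curves.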

The target of data set [15] is T2, Estrogen receptor. Described as §4. It counts as cell-based. The gist of the method: as §5
Data set [16] is described as follows: Apparent permeability of compound across apical to basolateral side in MDCK cells. Type of data set: ADME, cell-based, Canis lupus familiaris. The following applies: dog.

As to `Cc1ncsc1-c1ccc([C@@H](C)NC(=O)[C@@H]2C[C@@H](O)CN2C(=O)[C@H](NC(=O)COCCOCc2cn(CCOc3ccc(N(Cc4cccc(O)c4Cl)CC4(c5ccccc5F)CCCC4)cc3)nn2)C(C)(C)C)cc1`, the Drug uptake entry in data set [1] is reported as “Active”. In addition, the result in data set [2] and in [3] was Active. Moreover, the values for the 50% inhibitory concentration (IC50) in data set [4] and in data set [5] were 53 nM and 419 nM, respectively. Besides, the 50% growth inhibitory concentration (GI50) was 40.9 nM in data set [6] and 13.8 nM in [13]. For the same compound, the concentration for 50% growth inhibition (GI50) at 168 h in data set [7] is over 10000 nM. In addition, the results for the microsomal CLint in data set [8] and in [11] were 249 µL/min/mg and 59 µL/min/mg, respectively. Also, the half-life in data set [9] was 8.7 h. Further, the DC50 in data set [10] stood at 4.5 nM. The fraction unbound in data set [12] is under 0.004. Further, the Activity result in [14] is “Dose-Dependent Effect”. Besides, in data set [15], the EC50 turned out to be 27 nM. Further, in data set [16], the Papp A→B was under 0.1 ×10⁻⁶ cm/s.

As usually defined, the IC50 is the concentration at which inhibition is half-maximal. As usually defined, the GI50 is the concentration at which growth is held to half of that of the control. As usually defined, the half-life is how long it takes for the measured level to halve. Low readings indicate rapid decline, high ones slow decline. Usually DC50 stands for the midpoint of the concentration-degradation curve. What is called EC50 is the concentration needed to bring the measured effect to its halfway point. For orientation: Papp A→B means the apparent permeability from the apical to the basolateral side of a cell layer.
